From ChEMBL document CHEMBL5303300, “EUbOPEN Chemogenomics Library - Multiplex” (2023)
Several values for one entry are separate records, joined by “and”; a condition that tells them apart may be missing. Equal values may be shown once.

System: U2OS
Test: Multiplex assay against U2OS
Type: toxicity, cell-based
Conditions: human, number of replicates 2
Outline: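 Imaging took place on a CQ1 microscope at 37°C and 5% CO2 once compound had been added to live cells stained at seeding with Hoechst33342, BioTracker Green Microtubule Cytoskeleton Dye, MitoTracker Red and Annexin V Alexa Fluor 680. CellPathfinder machine-learning gating classed cells as Hoechst high-intensity objects or normal cells, classed normal cells as having healthy, pyknosed or fragmented nuclei, and classed pyknosed cells as mitotic or apoptotic. Tubulin, mitochondrial-mass and membrane-permeability phenotypes are per cents of the healthy-nucleus cells.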

[1] = 12 h, 1 µM, compound concentration 1 uM
[2] = 12 h, 10 µM, compound concentration 10 uM
[3] = 24 h, 1 µM, compound concentration 1 uM
[4] = 24 h, 10 µM, compound concentration 10 uM
[5] = 48 h, 1 µM, compound concentration 1 uM
[6] = 48 h, 10 µM, compound concentration 10 uM

OC(c1ccc(-c2ccc(CN3CCN(Cc4ccncc4)CC3)cc2)c(F)c1)(C(F)(F)F)C(F)(F)F
Population Hoechst High Intensity Objects (%) [1]: 0% | Population Mitochondria Different-Phenotype (%) [1]: 0% and 1% | Population Normal (%) [1]: 100% | Population Pyknosed Nuclei (%) [1]: 14% and 9% | Population Tubulin-Different-Phenotype (%) [1]: 100% and 87% | Population Apoptotic (%) [2]: 50% and 40% | Population Healthy Nuclei (%) [2]: 80% and 50% | Population Hoechst High Intensity Objects (%) [2]: 0% | Population Mitochondria Different-Phenotype (%) [2]: 3% and 0% | Population Mitotic Cells (%) [2]: 50% and 60% | Population Normal (%) [2]: 100% | Population Pyknosed Nuclei (%) [2]: 15% and 17% | Population Hoechst High Intensity Objects (%) [3]: 0% | Population Membrane Permeable-Phenotype (%) [3]: 0% | Population Mitochondria Different-Phenotype (%) [3]: 0% | Population Mitotic Cells (%) [3]: 100% and 42% | Population Normal (%) [3]: 100% and 99% | Population Pyknosed Nuclei (%) [3]: 20% and 9% | Population Apoptotic (%) [4]: 53% and 57% | Population Healthy Nuclei (%) [4]: 79% and 54% | Population Hoechst High Intensity Objects (%) [4]: 0% | Population Mitochondria Different-Phenotype (%) [4]: 2% and 0% | Population Mitotic Cells (%) [4]: 46% and 42% | Population Normal (%) [4]: 99% and 100% | Population Pyknosed Nuclei (%) [4]: 14% and 18% | Population Tubulin-Different-Phenotype (%) [4]: 50% and 25% | Population Hoechst High Intensity Objects (%) [5]: 0% | Population Membrane Permeable-Phenotype (%) [5]: 0% and 1% | Population Mitochondria Different-Phenotype (%) [5]: 0% | Population Normal (%) [5]: 100% | Population Pyknosed Nuclei (%) [5]: 0% and 5% | Population Apoptotic (%) [6]: 54% and 58% | Population Healthy Nuclei (%) [6]: 84% and 56% | Population Hoechst High Intensity Objects (%) [6]: 0% and 1% | Population Membrane Permeable-Phenotype (%) [6]: 3% and 10% | Population Mitochondria Different-Phenotype (%) [6]: 2% and 3% | Population Mitotic Cells (%) [6]: 45% and 41% | Population Normal (%) [6]: 100% and 98% | Population Pyknosed Nuclei (%) [6]: 11% and 23%

CN[C@@H]1C[C@H]2O[C@@](C)([C@@H]1OC)n1c3ccccc3c3c4c(c5c6ccccc6n2c5c31)C(=O)NC4 [STAUROSPORINE]
Population Apoptotic (%) [2]: 40% and 72% and 59% and 58% | Population Fragmented Nuclei (%) [2]: 50% and 34% and 30% | Population Hoechst High Intensity Objects (%) [2]: 3% and 0% | Population Membrane Permeable-Phenotype (%) [2]: 66% and 53% and 62% and 43% | Population Mitochondria Different-Phenotype (%) [2]: 66% and 53% and 51% and 68% | Population Mitotic Cells (%) [2]: 41% [middle of 4 runs] | Population Normal (%) [2]: 96% and 100% | Population Pyknosed Nuclei (%) [2]: 38% and 46% and 61% and 63% | Population Tubulin-Different-Phenotype (%) [2]: 73% [middle of 4 runs] | Population Apoptotic (%) [4]: 70% and 85% and 89% | Population Fragmented Nuclei (%) [4]: 45% and 26% and 27% and 40% | Population Healthy Nuclei (%) [4]: 5% and 3% and 4% and 8% | Population Hoechst High Intensity Objects (%) [4]: 0% and 1% | Population Mitochondria Different-Phenotype (%) [4]: 100% and 57% and 75% and 80% | Population Mitotic Cells (%) [4]: 30% and 14% and 10% | Population Normal (%) [4]: 100% and 98% | Population Pyknosed Nuclei (%) [4]: 50% and 70% and 68% | Population Tubulin-Different-Phenotype (%) [4]: 100% and 85% and 40% | Population Apoptotic (%) [6]: 86% and 87% and 88% and 91% | Population Healthy Nuclei (%) [6]: 6% and 5% and 4% | Population Hoechst High Intensity Objects (%) [6]: 0% | Population Membrane Permeable-Phenotype (%) [6]: 100% and 90% and 85% | Population Mitochondria Different-Phenotype (%) [6]: 100% and 60% and 71% | Population Mitotic Cells (%) [6]: 13% and 12% and 8% | Population Normal (%) [6]: 100% | Population Pyknosed Nuclei (%) [6]: 60% and 50% and 80% and 73% | Population Tubulin-Different-Phenotype (%) [6]: 100% and 85%

C=CC(=O)Nc1ccc2[nH]c(=O)n(C3CCN(Cc4ccc(-c5ccc6c(c5)NC(=O)CO6)cc4)CC3)c2c1 [RL2578]
Population Fragmented Nuclei (%) [1]: 5% and 4% | Population Healthy Nuclei (%) [1]: 66% and 83% | Population Hoechst High Intensity Objects (%) [1]: 0% | Population Mitochondria Different-Phenotype (%) [1]: 4% and 0% | Population Normal (%) [1]: 100% | Population Pyknosed Nuclei (%) [1]: 27% and 11% | Population Tubulin-Different-Phenotype (%) [1]: 58% and 84% | Population Apoptotic (%) [2]: 66% | Population Fragmented Nuclei (%) [2]: 18% and 9% | Population Healthy Nuclei (%) [2]: 57% and 80% | Population Hoechst High Intensity Objects (%) [2]: 0% | Population Membrane Permeable-Phenotype (%) [2]: 13% and 7% | Population Mitochondria Different-Phenotype (%) [2]: 13% and 30% | Population Mitotic Cells (%) [2]: 33% | Population Normal (%) [2]: 100% | Population Pyknosed Nuclei (%) [2]: 23% and 9% | Population Tubulin-Different-Phenotype (%) [2]: 31% and 46% | Population Apoptotic (%) [3]: 85% and 74% | Population Fragmented Nuclei (%) [3]: 8% and 4% | Population Healthy Nuclei (%) [3]: 75% and 86% | Population Hoechst High Intensity Objects (%) [3]: 0% | Population Membrane Permeable-Phenotype (%) [3]: 11% and 1% | Population Mitochondria Different-Phenotype (%) [3]: 8% and 2% | Population Mitotic Cells (%) [3]: 14% and 25% | Population Normal (%) [3]: 100% | Population Pyknosed Nuclei (%) [3]: 15% and 9% | Population Tubulin-Different-Phenotype (%) [3]: 76% and 87% | Population Apoptotic (%) [4]: 61% and 54% | Population Fragmented Nuclei (%) [4]: 9% and 8% | Population Healthy Nuclei (%) [4]: 54% and 78% | Population Hoechst High Intensity Objects (%) [4]: 1% and 0% | Population Membrane Permeable-Phenotype (%) [4]: 0% and 5% | Population Mitotic Cells (%) [4]: 38% and 45% | Population Normal (%) [4]: 98% and 99% | Population Pyknosed Nuclei (%) [4]: 35% and 12% | Population Tubulin-Different-Phenotype (%) [4]: 39% and 47% | Population Apoptotic (%) [5]: 83% and 70% | Population Healthy Nuclei (%) [5]: 68% and 90% | Population Hoechst High Intensity Objects (%) [5]: 0% | Population Membrane Permeable-Phenotype (%) [5]: 8% and 0% | Population Mitochondria Different-Phenotype (%) [5]: 4% and 0% | Population Mitotic Cells (%) [5]: 16% and 30% | Population Normal (%) [5]: 100% | Population Pyknosed Nuclei (%) [5]: 16% and 6% | Population Tubulin-Different-Phenotype (%) [5]: 80% and 84% | Population Apoptotic (%) [6]: 76% and 68% | Population Fragmented Nuclei (%) [6]: 13% and 10% | Population Healthy Nuclei (%) [6]: 53% and 70% | Population Hoechst High Intensity Objects (%) [6]: 0% and 1% | Population Membrane Permeable-Phenotype (%) [6]: 10% and 5% | Population Mitochondria Different-Phenotype (%) [6]: 7% and 18% | Population Mitotic Cells (%) [6]: 23% and 31% | Population Normal (%) [6]: 100% and 98% | Population Pyknosed Nuclei (%) [6]: 32% and 19% | Population Tubulin-Different-Phenotype (%) [6]: 71% and 59%
